Data reported in ChEMBL document CHEMBL1126934, “Non-peptide ligands for opioid receptors. Design of kappa-specific agonists” (J Med Chem, 1993).
pKi: −log10 of the molar value.

Columns and labels:
[1] = biological target: T1, Kappa-type opioid receptor (Cavia porcellus, UniProt P41144); experiment: Binding affinity for kappa opioid receptor was evaluated by displacing [3H]- diprenorphine
Mu-type opioid receptor = Mu-type opioid receptor (Rattus norvegicus, UniProt P33535); experiment: Binding affinity for mu opioid receptor was evaluated by displacing [3H]- diprenorphine
Method in brief: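 Rat brain minus cerebellum, homogenised in Tris-HCl pH 7.4, spun 40000g 30 min, membranes resuspended at 0.5 mg/mL protein in 50 mM Tris-HCl pH 7.6. Competition against [3H]diprenorphine; nonspecific binding defined with DAGO (100 nM). Ki via Cheng-Prusoff; triplicate curves, n = 5.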

[2] = biological target: Delta-type opioid receptor (Rattus norvegicus) (UniProt P33533); experiment: Binding affinity for rat delta opioid receptor was evaluated by displacing [3H]- diprenorphine
Mus musculus = experiment: Antinociceptive activity determined in mouse tail flick assay 30 min after sc injection (peak effect); format: functional; settings: 0.5 h
Method in brief: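 Male Swiss mice (20-25 g), tail flick nociceptive threshold, cutoff 8 s. Drug given sc; read 30 min after injection. ED50 with confidence limits by Litchfield and Wilcoxon method.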

[3] = biological target: T1, Kappa-type opioid receptor
[4] = biological target: T1, Kappa-type opioid receptor; remark: listed apart in the source

Sequence of Mu-type opioid receptor (P33535 whole entry): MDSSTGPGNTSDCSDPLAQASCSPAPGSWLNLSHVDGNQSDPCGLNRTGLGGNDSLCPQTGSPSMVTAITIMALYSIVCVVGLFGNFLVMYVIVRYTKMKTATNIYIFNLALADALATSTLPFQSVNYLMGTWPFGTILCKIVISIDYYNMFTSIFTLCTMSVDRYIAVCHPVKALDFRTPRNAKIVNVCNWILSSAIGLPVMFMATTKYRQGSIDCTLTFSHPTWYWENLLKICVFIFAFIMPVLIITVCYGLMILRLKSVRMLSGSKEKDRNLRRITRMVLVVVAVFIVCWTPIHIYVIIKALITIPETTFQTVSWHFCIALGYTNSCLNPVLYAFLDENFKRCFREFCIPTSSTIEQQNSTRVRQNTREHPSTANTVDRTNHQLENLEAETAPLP
Sequence of Delta-type opioid receptor (Rattus norvegicus) (P33533 whole entry): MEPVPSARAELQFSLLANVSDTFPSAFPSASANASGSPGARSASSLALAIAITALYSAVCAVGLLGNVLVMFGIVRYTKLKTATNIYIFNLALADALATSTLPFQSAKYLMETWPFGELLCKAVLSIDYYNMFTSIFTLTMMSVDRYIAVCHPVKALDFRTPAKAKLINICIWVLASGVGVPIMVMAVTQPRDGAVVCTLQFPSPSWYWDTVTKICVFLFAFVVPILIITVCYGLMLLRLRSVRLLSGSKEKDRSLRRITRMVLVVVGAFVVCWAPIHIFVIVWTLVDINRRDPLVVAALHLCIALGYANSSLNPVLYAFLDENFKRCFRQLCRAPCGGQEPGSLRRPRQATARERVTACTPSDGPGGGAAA
T1 sequence (P41144 whole entry): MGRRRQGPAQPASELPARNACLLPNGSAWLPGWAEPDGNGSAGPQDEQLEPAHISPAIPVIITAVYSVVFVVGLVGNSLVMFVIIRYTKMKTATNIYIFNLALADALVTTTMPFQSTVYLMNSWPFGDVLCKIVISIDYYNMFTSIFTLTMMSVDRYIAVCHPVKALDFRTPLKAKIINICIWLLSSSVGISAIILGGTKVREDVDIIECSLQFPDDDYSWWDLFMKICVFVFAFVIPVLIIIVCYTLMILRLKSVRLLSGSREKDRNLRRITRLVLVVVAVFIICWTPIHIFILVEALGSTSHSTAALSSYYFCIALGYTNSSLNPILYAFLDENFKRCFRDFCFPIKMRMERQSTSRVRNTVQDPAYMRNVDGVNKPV

Row | Compound | pKi [1] | pKi (Mu-type opioid receptor) | Binding affinity [2] | ED50 (Mus musculus) | pKi [3] | pKi [4]
1 | CCOC(=O)[C@]1(c2ccccc2)CC1CN1CC[C@@]2(C)c3cc(O)ccc3C[C@@H]1[C@@H]2C (stereo not given in full) | 5.35 | < 4.60 | > 25 µM | – | – | –
2 | C[C@H]1[C@H]2Cc3ccc(O)cc3[C@]1(C)CCN2CC1C[C@]1(C(=O)O)c1ccccc1 (stereo not given in full) | < 4.60 | < 4.60 | – | – | – | –
3 | CCC12CCN(CC3CC3)C(C(=O)c3ccc(O)cc31)C2C (stereo not given) | – | 6.16 | – | – | – | –
4 | CN1CC[C@]23c4c5ccc(O)c4O[C@H]2[C@@H](O)C=C[C@H]3[C@H]1C5 [MORPHINE] | – | – | 1.22 µM | 4.99 mg/kg | – | –
5 | COC(=O)[C@]1(c2ccccc2)C[C@@H]1CN1CC[C@@]2(C)c3cc(O)ccc3C[C@@H]1[C@@H]2C | 6.06 | < 4.60 | > 25 µM | 4.52 mg/kg | 5.58 | 6.08
6 | COC(=O)[C@@]1(c2ccccc2)C[C@@H]1CN1CC[C@@]2(C)c3cc(O)ccc3C[C@@H]1[C@@H]2C | 5.58 | < 4.60 | > 25 µM | – | – | –
7 | CC1[C@H]2Cc3ccc(O)cc3[C@]1(C)CCN2CCCc1ccccc1 (stereo not given in full) | 5.95 | 6.08 | – | – | – | –
8 | CCCOC(=O)[C@]1(c2ccccc2)CC1CN1CC[C@@]2(C)c3cc(O)ccc3C[C@@H]1[C@@H]2C (stereo not given in full) | 5.19 | < 4.60 | > 25 µM | – | – | –
9 | COC(=O)[C@]1(c2ccccc2)C[C@H]1CN1CC[C@@]2(C)c3cc(O)ccc3C[C@@H]1[C@@H]2C | 6.62 | < 4.60 | > 25 µM | – | 6.03 | 6.65
10 | CCCCOC(=O)[C@]1(c2ccccc2)CC1CN1CC[C@@]2(C)c3cc(O)ccc3C[C@@H]1[C@@H]2C (stereo not given in full) | < 4.60 | < 4.60 | > 25 µM | – | – | –
